Tests used:
[1] = molecular target: Sodium- and chloride-dependent GABA transporter 1 (Mus musculus) (UniProt P31648); assay: Inhibition of mouse GAT1 expressed in HEK293 cells assessed as remaining [3H]GABA uptake at 1 mM by [3H]GABA uptake assay; type: cell-based
How it was run: (§1)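 Radioactive [3H]GABA uptake run in HEK293 cells expressing mGAT1–4 with 1 mM test substance. Readout is % remaining uptake relative to an inhibitor-free control.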

[2] = molecular target: T1, GABA transporter 2 (Mus musculus) (UniProt P31651); assay: Inhibition of mouse GAT2 expressed in HEK293 cells assessed as remaining [3H]GABA uptake at 1 mM by [3H]GABA uptake assay; type: cell-based; how it was run: as §1
T1 sequence (whole entry): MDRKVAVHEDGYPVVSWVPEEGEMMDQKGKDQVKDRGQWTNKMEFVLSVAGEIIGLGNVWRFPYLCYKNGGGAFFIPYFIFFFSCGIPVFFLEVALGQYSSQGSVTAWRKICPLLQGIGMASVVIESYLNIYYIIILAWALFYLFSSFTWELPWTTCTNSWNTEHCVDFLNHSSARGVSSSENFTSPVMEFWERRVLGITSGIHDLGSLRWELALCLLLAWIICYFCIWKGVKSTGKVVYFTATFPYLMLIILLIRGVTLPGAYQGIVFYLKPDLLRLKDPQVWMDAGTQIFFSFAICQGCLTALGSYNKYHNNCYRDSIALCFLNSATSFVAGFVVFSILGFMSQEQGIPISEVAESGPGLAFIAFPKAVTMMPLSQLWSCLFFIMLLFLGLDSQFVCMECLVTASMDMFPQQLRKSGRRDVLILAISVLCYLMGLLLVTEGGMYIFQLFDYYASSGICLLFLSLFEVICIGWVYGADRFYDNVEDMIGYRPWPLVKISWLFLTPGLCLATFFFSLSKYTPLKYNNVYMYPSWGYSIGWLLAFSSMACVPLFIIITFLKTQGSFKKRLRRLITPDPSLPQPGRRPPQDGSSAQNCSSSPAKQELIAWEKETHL

[3] = molecular target: T2, GABA transporter 4 (Mus musculus) (UniProt P31650); assay: Inhibition of mouse GAT4 expressed in HEK293 cells assessed as remaining [3H]GABA uptake at 1 mM by [3H]GABA uptake assay; type: cell-based; how it was run: as §1
T2 sequence (whole entry): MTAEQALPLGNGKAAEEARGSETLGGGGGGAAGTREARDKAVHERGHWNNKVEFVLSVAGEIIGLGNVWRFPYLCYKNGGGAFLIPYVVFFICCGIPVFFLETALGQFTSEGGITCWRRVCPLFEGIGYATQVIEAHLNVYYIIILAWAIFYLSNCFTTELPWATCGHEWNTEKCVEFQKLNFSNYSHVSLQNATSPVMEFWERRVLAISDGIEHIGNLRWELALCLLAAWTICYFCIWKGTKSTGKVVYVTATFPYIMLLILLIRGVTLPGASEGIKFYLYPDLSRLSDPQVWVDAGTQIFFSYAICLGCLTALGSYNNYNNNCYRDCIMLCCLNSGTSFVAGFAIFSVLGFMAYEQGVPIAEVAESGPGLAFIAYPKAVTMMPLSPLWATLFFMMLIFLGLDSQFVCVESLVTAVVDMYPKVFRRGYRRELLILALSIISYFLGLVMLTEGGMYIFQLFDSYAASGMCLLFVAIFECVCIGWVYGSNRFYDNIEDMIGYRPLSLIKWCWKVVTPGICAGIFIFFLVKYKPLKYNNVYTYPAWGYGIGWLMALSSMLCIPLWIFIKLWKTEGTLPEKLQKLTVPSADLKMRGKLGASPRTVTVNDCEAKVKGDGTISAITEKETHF

[4] = molecular target: T3, GABA transporter 3 (Mus musculus) (UniProt P31649); assay: Inhibition of mouse GAT3 expressed in HEK293 cells assessed as remaining [3H]GABA uptake at 1 mM by [3H]GABA uptake assay; type: cell-based; how it was run: as §1
T3 sequence (whole entry): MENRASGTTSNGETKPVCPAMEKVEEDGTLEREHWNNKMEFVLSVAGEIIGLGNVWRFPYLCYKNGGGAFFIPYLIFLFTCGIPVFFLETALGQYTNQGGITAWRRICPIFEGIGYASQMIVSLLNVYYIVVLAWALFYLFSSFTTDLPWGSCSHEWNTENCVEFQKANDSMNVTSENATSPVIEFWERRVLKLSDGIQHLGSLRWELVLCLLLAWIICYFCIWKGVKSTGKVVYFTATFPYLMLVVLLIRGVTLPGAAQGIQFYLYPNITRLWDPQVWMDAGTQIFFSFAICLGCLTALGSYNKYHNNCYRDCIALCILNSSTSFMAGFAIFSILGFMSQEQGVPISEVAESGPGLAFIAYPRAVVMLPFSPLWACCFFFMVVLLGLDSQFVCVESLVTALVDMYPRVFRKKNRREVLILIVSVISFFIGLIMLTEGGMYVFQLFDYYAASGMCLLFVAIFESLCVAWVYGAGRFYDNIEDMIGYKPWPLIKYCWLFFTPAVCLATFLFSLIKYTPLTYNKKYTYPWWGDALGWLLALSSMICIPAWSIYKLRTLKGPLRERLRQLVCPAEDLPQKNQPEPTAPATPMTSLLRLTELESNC

GABA transporter 3 = molecular target: T4, GABA transporter 3 (Mus musculus, UniProt P31649); assay: Inhibition of mouse GAT3 expressed in HEK293 cells by [3H]GABA uptake assay; type: cell-based
T4 sequence (P31649 whole entry): T3 sequence (whole entry)

[5] = molecular target: T5, Sodium- and chloride-dependent GABA transporter 1 (Mus musculus, UniProt P31648); assay: Inhibition of mouse GAT1 expressed in HEK293 cells by [3H]GABA uptake assay; type: cell-based
GABA transporter 4 = molecular target: T6, GABA transporter 4 (Mus musculus, UniProt P31650); assay: Inhibition of mouse GAT4 expressed in HEK293 cells by [3H]GABA uptake assay; type: cell-based
T6 sequence (P31650 whole entry): T2 sequence (whole entry)

[6] = molecular target: T7, Sodium- and chloride-dependent GABA transporter 1 (Homo sapiens, UniProt P30531); assay: Binding affinity to human GAT1 expressed in HEK293 cells using NO71156 as unlabelled marker by LC-ESI-MS-MS based competitive MS binding assay; type: cell-based
T7 sequence (P30531 whole entry): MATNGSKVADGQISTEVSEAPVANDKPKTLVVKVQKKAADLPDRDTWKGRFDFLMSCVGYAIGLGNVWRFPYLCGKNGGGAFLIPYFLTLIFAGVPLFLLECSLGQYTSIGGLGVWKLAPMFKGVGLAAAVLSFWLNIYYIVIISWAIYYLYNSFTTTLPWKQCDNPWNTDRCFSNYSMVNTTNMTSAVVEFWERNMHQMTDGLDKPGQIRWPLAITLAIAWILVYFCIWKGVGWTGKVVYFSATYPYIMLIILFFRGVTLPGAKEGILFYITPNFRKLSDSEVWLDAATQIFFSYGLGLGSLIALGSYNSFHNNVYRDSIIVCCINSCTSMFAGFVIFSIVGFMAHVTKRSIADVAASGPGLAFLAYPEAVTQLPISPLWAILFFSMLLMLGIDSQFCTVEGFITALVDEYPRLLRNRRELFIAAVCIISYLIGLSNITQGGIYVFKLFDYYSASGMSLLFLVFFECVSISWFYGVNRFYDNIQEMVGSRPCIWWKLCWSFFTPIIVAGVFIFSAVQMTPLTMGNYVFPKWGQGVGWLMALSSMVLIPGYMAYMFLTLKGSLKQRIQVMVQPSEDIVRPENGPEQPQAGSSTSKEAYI
How it was run: (§2)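 Competitive MS Binding Assay using membrane preparations from HEK293 cells expressing the transporter. hGAT-1 membranes were prepared the same way as mGAT1 membranes. Affinity reported as pKi ± SEM from three independent experiments.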

[7] = molecular target: T5, Sodium- and chloride-dependent GABA transporter 1; assay: Binding affinity to mouse GAT1 expressed in HEK293 cells using NO71156 as unlabelled marker by LC-ESI-MS-MS based competitive MS binding assay; type: cell-based; how it was run: as §2
GABA transporter 2 = molecular target: T8, GABA transporter 2 (Mus musculus, UniProt P31651); assay: Inhibition of mouse GAT2 expressed in HEK293 cells by [3H]GABA uptake assay; type: cell-based
T8 sequence (P31651 whole entry): T1 sequence (whole entry)
How it was run: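 [3H]GABA uptake inhibition in HEK293 cells expressing mGAT1–4 or hGAT-1, reported as pIC50 (mean ± SEM, n = 3 independent experiments). The hGAT-1 assay matched the mGAT1 assay except that HEK293 […] expressing hGAT-1 was used.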

[8] = molecular target: T1, GABA transporter 2 (Mus musculus); assay: Inhibition of mouse GAT2 expressed in HEK293 cells assessed as remaining [3H]GABA uptake at 100 uM by [3H]GABA uptake assay; type: cell-based
How it was run: (§3)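 Transfected HEK293 cells (mGAT1–4) tested for [3H]GABA uptake at 100 µM test substance. Remaining uptake is expressed against a control without inhibitor.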

[9] = molecular target: Sodium- and chloride-dependent GABA transporter 1 (Mus musculus) (UniProt P31648); assay: Inhibition of mouse GAT1 expressed in HEK293 cells assessed as remaining [3H]GABA uptake at 100 uM by [3H]GABA uptake assay; type: cell-based; how it was run: as §3
[10] = molecular target: T3, GABA transporter 3 (Mus musculus); assay: Inhibition of mouse GAT3 expressed in HEK293 cells assessed as remaining [3H]GABA uptake at 100 uM by [3H]GABA uptake assay; type: cell-based; how it was run: as §3
[11] = molecular target: T7, Sodium- and chloride-dependent GABA transporter 1; assay: Inhibition of human GAT1 expressed in HEK293 cells by [3H]GABA uptake assay; type: cell-based
[12] = molecular target: T2, GABA transporter 4 (Mus musculus); assay: Inhibition of mouse GAT4 expressed in HEK293 cells assessed as remaining [3H]GABA uptake at 100 uM by [3H]GABA uptake assay; type: cell-based; how it was run: as §3
Mus musculus = species: Mus musculus; assay: Selectivity for mouse GAT1 over mouse GAT4

Row | Activity [2] [%] | IC50 (GABA transporter 3) [µM] | IC50 [5] [µM] | IC50 (GABA transporter 4) [µM] | Ki [7] [µM] | Activity [8] [%] | SMILES | other results
1 | 59 | 309 | – | 339 | – | – | CC(C(=O)O)[C@H]1CCCN1 (mixture of isomers) | Activity [1]: 83%
2 | 52 | – | – | 372 | – | – | N[C@H](C(=O)O)[C@H]1CCCN1 (racemic) | Activity [1]: 1%; Activity [4]: 59%
3 | 82 | – | – | – | – | – | CCC(C(=O)O)[C@H]1CCCN1 (mixture of isomers) | Activity [1]: 78%; Activity [3]: 95%; Activity [4]: 78%
4 | 81 | 339 | 240 | 1120 | – | – | O=C(O)C[C@H]1CCCN1 | –
5 | 95 | 269 | – | – | – | – | O=C(O)[C@@H](O)[C@H]1CCCN1 (racemic) | Activity [1]: 53%; Activity [3]: 61%
6 | – | 36.3 | 1000 | 14.1 | – | – | O=C(O)[C@H](O)[C@H]1CCCN1 (racemic) | Selectivity ratio (Mus musculus): > 71; IC50 (GABA transporter 2): 170 µM
7 | 77 | 141 | 407 | 309 | – | – | O=C(O)C[C@@H]1CCCN1 | –
8 | – | 26.9 | 123 | 21.4 | – | – | N[C@@H](C(=O)O)[C@H]1CCCN1 (racemic) | IC50 (GABA transporter 2): 158 µM

Further lines, the compound ahead of its results:

Row | SMILES | Activity [2] [%] | IC50 (GABA transporter 3) [µM] | IC50 [5] [µM] | IC50 (GABA transporter 4) [µM] | Ki [7] [µM] | Activity [8] [%] | other results
9 | O=C(O)C1([C@H]2CCCN2)CCC1 (racemic) | 91 | – | – | – | – | – | Activity [1]: 92%; Activity [3]: 110%; Activity [4]: 73%
10 | Cc1ccsc1C(=CCCN1CCC[C@@H]1[C@@H](N)C(=O)O)c1sccc1C (racemic) | – | 30.2 | 14.1 | 31.6 | 17.4 | – | Ki [6]: 20.4 µM; IC50 (GABA transporter 2): 42.7 µM
11 | COc1ccc(C(OCCN2CCC[C@@H]2[C@H](O)C(=O)O)(c2ccc(OC)cc2)c2ccc(OC)cc2)cc1 (racemic) | – | – | – | 6.61 | – | 64 | Activity [9]: 80%; Activity [10]: 70%
12 | N[C@@H](C(=O)O)[C@H]1CCCN1CCC=C(c1ccccc1)c1ccccc1 (racemic) | – | 11.5 | 49 | 17.4 | – | 66 | –
13 | O=C(O)[C@@H](O)[C@H]1CCCN1CCC=C(c1ccccc1)c1ccccc1 (racemic) | – | 100 | 2.29 | – | 0.145 | 60 | IC50 [11]: 1.91 µM; Activity [12]: 55%; Ki [6]: 0.214 µM
14 | Cc1ccsc1C(=CCCN1CCC[C@@H]1[C@H](O)C(=O)O)c1sccc1C (racemic) | – | 42.7 | 2.14 | – | 0.102 | 58 | IC50 [11]: 0.724 µM; Activity [12]: 59%; Selectivity ratio (Mus musculus): > 47; Ki [6]: 0.0661 µM
15 | Cc1ccsc1C(=CCCN1CCC[C@@H]1[C@H](N)C(=O)O)c1sccc1C (racemic) | – | – | 100 | 100 | 37.2 | – | Activity [10]: 63%; Ki [6]: 19.1 µM; IC50 (GABA transporter 2): 100 µM
16 | Cc1ccsc1C(=CCCN1CCC[C@@H](C(=O)O)C1)c1sccc1C [TIAGABINE] | – | – | – | – | 0.0372 | – | –
17 | N[C@H](C(=O)O)[C@H]1CCCN1CCC=C(c1ccccc1)c1ccccc1 (racemic) | – | – | 34.7 | – | – | 61 | Activity [12]: 83%; Activity [10]: 71%
18 | CC(C)(C(=O)O)[C@H]1CCCN1 (racemic) | 108 | – | – | – | – | – | Activity [1]: 83%; Activity [3]: 95%; Activity [4]: 93%
19 | O=C(O)[C@H](O)[C@H]1CCCN1CCC=C(c1ccccc1)c1ccccc1 (racemic) | – | – | 25.1 | – | 3.89 | 89 | IC50 [11]: 13.8 µM; Activity [12]: 59%; Activity [10]: 97%; Ki [6]: 3.98 µM
20 | Cc1ccsc1C(=CCCN1CCC[C@@H]1[C@@H](O)C(=O)O)c1sccc1C (racemic) | – | – | 3.39 | – | 1.07 | 63 | IC50 [11]: 4.17 µM; Activity [12]: 74%; Selectivity ratio (Mus musculus): > 29; Activity [10]: 90%; Ki [6]: 1.1 µM
21 | COc1ccc(C(OCCN2CCC[C@@H]2[C@@H](O)C(=O)O)(c2ccc(OC)cc2)c2ccc(OC)cc2)cc1 (racemic) | – | 17 | – | 5.75 | – | 56 | Activity [9]: 68%

— ChEMBL document CHEMBL3396951, “Design, synthesis and SAR studies of GABA uptake inhibitors derived from 2-substituted pyrrolidine-2-yl-acetic acids” (Bioorg Med Chem, 2015)
